OX1R antag-1: OX1R (human) antagonism; 330,000 tested, 1.8% active; O43613; inhibition, % at 6.6 µM; OX1R-expressing cells, FRET antagonist read-out; in the data active means inhibition mostly above about 38%, no sharp cut-off; inactive means mostly below about 40%;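 further: 0% = agonist challenge alone and 100% = reference antagonist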
GPR7 antag: human neuropeptides B/W receptor 1 antagonism; AID 1861; inhibition, % at 4.4 µM; GPR7-expressing cells, fluorescence antagonist assay; 290,000 tested, 1.1% active; in the data active means inhibition above about 16%, passing the limit was not always enough;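 further: cells stimulated with the agonist NPW; 0% = agonist with vehicle and 100% = vehicle without agonist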
Target sequence (P48145 whole entry, looked up): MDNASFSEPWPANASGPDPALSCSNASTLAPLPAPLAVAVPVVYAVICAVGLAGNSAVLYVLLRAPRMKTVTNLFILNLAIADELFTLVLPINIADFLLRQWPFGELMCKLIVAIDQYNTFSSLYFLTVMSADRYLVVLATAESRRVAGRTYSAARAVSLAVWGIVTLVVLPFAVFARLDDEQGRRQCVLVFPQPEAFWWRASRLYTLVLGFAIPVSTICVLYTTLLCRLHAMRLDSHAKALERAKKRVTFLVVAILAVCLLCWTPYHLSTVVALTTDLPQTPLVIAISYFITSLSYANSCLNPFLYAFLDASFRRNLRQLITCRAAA
TAAR1 antagonist: human TAAR1 antagonism. 360,000 tested, 1.5% active. CHO RD-HGA16 TAAR1, Fluo-8 calcium fluorescence, antagonist. inhibition, % at 3 µM. AID 624466. Q96RJ0;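 active means inhibition above a per-plate cutoff, the mean inhibition of test compounds on that plate plus 3 SD, cut at about 49% in these data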;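 further: 0% = DMSO plus EC80 beta-PEA response and 100% = DMSO alone without agonist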
Target sequence (Q96RJ0 whole entry, looked up): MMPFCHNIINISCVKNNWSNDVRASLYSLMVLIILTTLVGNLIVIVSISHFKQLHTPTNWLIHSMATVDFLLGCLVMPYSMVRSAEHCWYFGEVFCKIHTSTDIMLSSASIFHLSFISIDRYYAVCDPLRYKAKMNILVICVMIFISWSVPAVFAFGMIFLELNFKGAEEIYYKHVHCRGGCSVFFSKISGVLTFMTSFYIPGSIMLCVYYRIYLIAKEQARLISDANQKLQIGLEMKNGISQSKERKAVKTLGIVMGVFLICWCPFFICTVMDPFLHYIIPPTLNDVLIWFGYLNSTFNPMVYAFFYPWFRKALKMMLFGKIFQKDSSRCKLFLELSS
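Material: RD-HGA16 CHO cells with stable hTAAR1 and Gα16; Dosing: single nominal final test compound concentration of 3 µM; Schedule: seeding 17-24 h prior, 75-min 37 °C, 30-min RT dye loading; Detection: kinetic Fluo-8 calcium fluorescence measurement; Measure: % inhibition from peak post-agonist over basal fluorescence ratio; Benchmarks: vehicle and agonist controls.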
TAAR1 agonist: agonists of human TAAR1; Q96RJ0; CHO RD-HGA16 TAAR1, Fluo-8 calcium fluorescence; vehicle wells 0%, saturating PEA agonist 100%; activation, % at 3 µM; 360,000 tested, 0.99% active; AID 624467;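 active means activation above the mean activation of all test compounds in the run plus 3 SD, cut at about 38% in these data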
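Assay system – CHO-derived RD-HGA16 cells with stable Gα16 and human TAAR1 · Compound dosing – one-point dosing at 3 µM (nominal) · Incubation – 17-24 h seeding, 75 min 37 °C dye, 30 min RT · Measured by – kinetic Fluo-8 calcium fluorescence · Control set – DMSO vehicle as 0%, PEA at EC100 as 100% · Repeats – single well for each compound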
OX1R antag-2: human HCRTR1 antagonism; inhibition, % at 5 µM; 330,000 tested, 0.43% active; CHO/OX1R cells, Fluo-8 calcium fluorescence, orexin A; AID 434989; O43613;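 active means inhibition above its plate's threshold, mean inhibition of all tested compounds on the plate plus 3 SD, cut at about 37% in these data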;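 further: 0% = orexin A challenge wells and 100% = SB-334867-A antagonist wells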
CHO parental Ca: counter-screen: ATP calcium response change in parental CHO cells | inhibition, % at 5.6 µM | 330,000 tested, 0.63% active | parental CHO-K1, ATP-induced calcium, Fluo-8 fluorescence;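 active means inhibition above that plate's mean sample inhibition plus 3 SD, cut at about 26% in these data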;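 further: 0% = ATP-challenged DMSO wells and 100% = DMSO wells without ATP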
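Test system: parental CHO cells; detection: calcium-sensitive Fluo-8 fluorescence; evaluation: percent inhibition of calcium signal; also added: ATP as calcium-mobilizing challenge; repeats: one well per compound; control set: ATP-challenged DMSO wells low, unchallenged DMSO wells high; compound: single nominal dose of 5.6 µM per compound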
OX1R Fluo8 conf: OX1R (human) antagonism, confirmed; shares compounds with OX1R antag-2; CHO/OX1R cells, orexin A calcium Fluo-8 fluorescence; inhibition, % at 5 µM; 1,100 tested, 38% active; AID 492963; in the data active means inhibition above about 29%;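 further: 0% = agonist challenge alone and 100% = reference antagonist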
CHO Ca counter: signal in parental CHO cells, OX1R antagonist counter-screen | parental CHO-K1, ATP-induced calcium, Fluo-8 fluorescence | 1,100 tested, 9.3% active | inhibition, % at 5.6 µM | shares compounds with OX1R antag-2;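 active means inhibition above a per-plate limit, the mean inhibition of that plate's test compounds plus 3 SD, cut at about 25% in these data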;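 further: 0% = ATP challenge with DMSO and 100% = DMSO without ATP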
OX1R HTRF conf: OX1R (human) antagonism, HTRF confirmed. 1,800 tested, 49% active. inhibition, % at 6.6 µM. OX1R-expressing cells, HTRF antagonist assay. AID 492964. shares compounds with OX1R antag-1; in the data active means inhibition above about 55%;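 further: CHO cells expressing OX1R stimulated with orexin A at about EC80; 0% = agonist challenge alone and 100% = reference antagonist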
CHO-K1 HTRF: counter-screen for OX1R antagonists: effect in parental CHO-K1 cells. HTRF counterscreen. inhibition, % at 6.6 µM. AID 493232. 1,800 tested, 48% active. shares compounds with OX1R antag-1; in the data active means inhibition above about 17%;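 further: 0% = agonist challenge with vehicle and 100% = vehicle alone without agonist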
* = called active by the depositor; nt = no result shown. An excerpt weighted towards active compounds, which were near 4.5% of everything screened.

SMILES	OX1R antag-1	GPR7 antag	TAAR1 antagonist	TAAR1 agonist	OX1R antag-2	CHO parental Ca	OX1R Fluo8 conf	CHO Ca counter	OX1R HTRF conf	CHO-K1 HTRF
CCn1c2ccccc2c2cc(NC(=O)CSc3nnc(-c4cccc(OC)c4)n3N)ccc21	93*	-11	10	14	47*	-18	47*	-15	91*	12
CN(Cc1ccccc1)C(=O)CSc1nnc(-c2ccco2)n1-c1ccccc1	41*	-9	4	1	38	-9	10	-18	44	7
COc1ccc(CN2CC[C@H]3C=CC[C@@H](C(=O)Nc4ccc(Cl)c(C(F)(F)F)c4)[C@H]3C2=O)cc1OC	86*	nt	17	14	63*	-26	70*	-12	89*	3
Nc1c(C(O)(C(F)(F)F)C(F)(F)F)cc(C(O)(C(F)(F)F)C(F)(F)F)c2ccccc12	25	3	nt	nt	28	7	-6	-1	nt	nt
CCOC(=O)c1ccc(N2C(=O)CC(N3CCC(Nc4ccc(F)cc4)CC3)C2=O)cc1 (stereo unspecified)	5	3	-3	8	-6	4	nt	nt	nt	nt
Nc1ccc(S(=O)(=O)Nc2cc(Cl)c(N)c(Cl)c2)cc1	nt	nt	7	10	nt	nt	nt	nt	nt	nt
CC(CSc1nc2ccccc2s1)Cn1c(N2CCCC2)nc2c1c(=O)[nH]c(=O)n2C (stereo unspecified)	94*	-1	9	5	61*	-19	35*	-18	87*	-2
COc1cccc(C(O)c2nc(-c3cccc(C(=O)O)c3)cs2)c1 (stereo unspecified)	nt	nt	-12	1	nt	nt	nt	nt	nt	nt
CCC(=O)Nc1cc(NC(=O)CSc2ncc(-c3ccc(F)cc3)n2Cc2ccco2)ccc1C	84*	-11	15	9	50*	-19	36*	-20	63*	-5
O=C(c1cccc(N2CCNC2=O)c1)N1CCCC(Nc2cccc(F)c2)C1 (stereo unspecified)	98*	-4	-13	1	33	-9	68*	-4	71*	-31
Clc1cccc(CNCCCSc2ncccn2)c1Cl	2	9	0	1	-6	-10	nt	nt	nt	nt
CNc1ccc(Oc2c(F)c(F)nc(F)c2F)cc1	7	8	-2	0	29	5	-5	4	nt	nt
O=C(Nc1ccc(F)cc1)C1CCCN1S(=O)(=O)c1ccc(Br)cc1 (stereo unspecified)	81*	-14	-7	-2	32	-19	38*	-10	89*	-4
COc1ccc(CCNC(=O)COc2ccc(-c3ccccc3)cc2)cc1OC	75*	-3	-12	-1	30	-16	38*	39*	82*	6
O=C(Nc1nccs1)C1CCCN1S(=O)(=O)c1ccc(F)cc1 (stereo unspecified)	75*	2	4	10	44*	-20	8	-5	31	-5
Cc1ccc(-c2csc(N3CCN(c4cc5c(cc4Cl)nc(-c4ccncc4)n5CCN4CCCCC4)CC3)n2)cc1	18	-16	7	0	-22	-40	nt	nt	nt	nt
CCn1c(SCC(=O)Nc2sc3c(c2C#N)CCCC3)nnc1-c1ccco1	94*	-9	-17	10	31	-22	21	-15	78*	-1
COc1ccccc1-c1noc(-c2ccccc2C(=O)Nc2ccccc2)n1	52	-5	47	22	-22	-18	nt	nt	nt	nt
O=C(Nc1ccc(F)c(F)c1)C1CCCN1S(=O)(=O)c1ccc(F)cc1 (stereo unspecified)	74*	2	14	1	37*	9	42*	-15	70*	0
COc1ccc(NC(=O)Nc2ccc(Cc3ccncc3)cc2)c(OC)c1	19	14	9	2	-10	-14	nt	nt	nt	nt
CC1CCCN(C(=O)c2ccc(S(=O)(=O)N3CCC(c4nc5ccccc5s4)CC3)cc2)C1 (stereo unspecified)	10	-10	-6	7	-21	-5	nt	nt	nt	nt
COc1ccc(N=Cc2oc3ccc4ccccc4c3c2O)cc1	58*	-1	28	17	25	14	27	20	67*	12
CC(NCC(=O)Nc1ccccc1C(=O)NC1CC1)c1ccc(F)cc1F (stereo unspecified)	68*	nt	16	9	57*	-16	44*	-7	87*	2
COc1ccc(S(=O)(=O)N2CCCC2C(=O)Nc2nc3c(s2)CCCC3)cc1 (stereo unspecified)	95*	-11	1	1	45*	-36	44*	-5	88*	2
CCn1cc(/C=C(\NC(=O)c2ccccc2F)C(=O)N2CCN(C)CC2)c2ccccc21	nt	nt	-25	5	nt	nt	nt	nt	nt	nt
SMILES	OX1R antag-1	GPR7 antag	TAAR1 antagonist	TAAR1 agonist	OX1R antag-2	CHO parental Ca	OX1R Fluo8 conf	CHO Ca counter	OX1R HTRF conf	CHO-K1 HTRF
c1ccc2nc(-c3nc4ccccc4o3)ccc2c1	97*	-3	-9	11	24	-21	46*	-8	98*	5
Cc1ccc(C(=O)N2NC(c3ccc(F)cc3)C3C(=O)N(c4ccc(C)cc4)C(=O)C32)cc1 (stereo unspecified)	6	-2	6	0	-18	-33	nt	nt	nt	nt
O=c1c2ccccc2oc2cc(-c3ccc4[nH]ccc4c3)ccc12	88*	nt	21	14	67*	-5	76*	3	88*	5
COC(=O)C[C@@H]1OC[C@H](C)N1S(=O)(=O)c1ccc(C)cc1	nt	nt	-14	3	nt	nt	nt	nt	nt	nt
Cc1ccc(/C=N/NC(=O)c2cccs2)cc1[N+](=O)[O-]	109*	4	19	3	30	-25	15	3	92*	15
CN(Cc1c(C(=O)N/N=C/c2ccccc2)nnn1-c1nonc1N)c1ccccc1	72*	-13	8	2	58*	-12	36*	0	83*	4
Cc1cccc(OCCCC(=O)Nc2ccc(Cl)c(S(=O)(=O)N3CCOCC3)c2)c1	7	nt	27	7	35	-12	7	8	nt	nt
COc1ccc2nc(NC(=O)Nc3ccccc3)sc2c1	30	7	35	11	-14	-4	nt	nt	nt	nt
COc1cccc2sc3cc(C#CC4(O)CCCCC4)ccc3c(=O)c12	80*	nt	39	21	87*	-4	55*	-13	87*	15
COc1ccc(NS(=O)(=O)c2ccc(Cl)c(NC(=O)c3cccnc3Cl)c2)cc1	13	-1	-13	5	-3	-8	nt	nt	nt	nt

High-throughput results as filed in PubChem BioAssay.
